NSD2 inh: NSD2 (human) methyltransferase inhibition | NSD2 peptide methylation, AlphaScreen, 120 min | inhibition, % at 12.5 µM | 310,000 compounds, 0.54% hits | O96028 | AID 743445; in the data active means inhibition above about 50%
Fh CTSL1 inh: cathepsin L1 inhibition, PFM18AAP counter-screen; 300,000 compounds, 0.49% hits; inhibition, % at 5.96 µM; AID 1906; recombinant F. hepatica cathepsin L1, Z-Leu-Arg-MCA fluorescence;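 active means inhibition above the mean of all tested compounds plus 3 SD, set per screening campaign, cut at about 17% in these data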;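 further: 0% = plate median of test compound wells and 100% = 1 µM Z-Phe-Ala-diazomethylketone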
TDP2 absorb: TDP2 (human) inhibition, absorbance primary screen; O95551; recombinant TDP2, T5PNP hydrolysis, p-nitrophenol absorbance 415 nm; inhibition, % at 12.8 µM; 370,000 compounds, 0.34% hits; AID 720702;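 active means inhibition above the mean of all tested compounds plus 3 SD, set per campaign, cut at about 25% in these data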;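 further: 0% = DMSO with enzyme and 100% = buffer with substrate but no TDP2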
Target sequence (O95551 whole entry, looked up): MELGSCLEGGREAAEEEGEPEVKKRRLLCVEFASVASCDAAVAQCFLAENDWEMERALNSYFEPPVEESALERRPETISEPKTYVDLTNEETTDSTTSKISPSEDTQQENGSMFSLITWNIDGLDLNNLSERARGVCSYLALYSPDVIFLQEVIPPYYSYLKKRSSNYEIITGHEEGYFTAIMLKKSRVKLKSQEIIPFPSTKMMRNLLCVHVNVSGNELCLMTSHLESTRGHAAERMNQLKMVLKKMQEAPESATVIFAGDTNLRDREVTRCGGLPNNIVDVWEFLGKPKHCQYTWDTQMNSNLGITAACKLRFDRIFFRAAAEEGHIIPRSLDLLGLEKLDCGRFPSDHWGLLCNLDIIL
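Evaluation: % inhibition relative to enzyme-containing and enzyme-free wells. Material: recombinant human TDP2. Benchmarks: enzyme-free and DMSO wells. Timing: enzyme reaction with compound for 2 h at 37 °C. Compound dosing: 12.8 µM only. Measured by: p-Nitrophenol epi absorbance. Reagent: T5PNP substrate at 5 mM, a TopII-DNA adduct mimic. Replication: single well per compound.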
UBC9 SUMO inh: inhibitors of human SUMOylation (UBC9). HTRF SUMOylation assay, SAE1/SAE2 + UBC9, in vitro. inhibition, % at 35 µM. 290,000 compounds, 0.36% hits; in the data active means inhibition above about 50%, passing the limit was not always enough
An asterisk follows results filed as active. This is a sample that favours compounds with a hit; in the whole collection about 1.2% have one here.

N#Cc1nc(N2CCCCC2)nc(N2CCOCC2)n1 was read as NSD2 inh 1, Fh CTSL1 inh 76*, TDP2 absorb -8 and UBC9 SUMO inh 15.
`O=C(COC(=O)C1CCN(c2ccc(C(F)(F)F)cn2)CC1)c1ccc(F)cc1` gave NSD2 inh -3, Fh CTSL1 inh 18* and TDP2 absorb 10.
Screening O=C1C(Cl)=C(Nc2ccccc2)C(=O)c2ccccc21 returned NSD2 inh 0, Fh CTSL1 inh 6, TDP2 absorb -5 and UBC9 SUMO inh 8.
CN(C)c1ccc2nc3ccc(=[N+](C)C)cc-3sc2c1 was read as NSD2 inh 62*, Fh CTSL1 inh -4, TDP2 absorb 21 and UBC9 SUMO inh -226.
CCN(CC(=O)NC(C)(C)C)C(=O)CCl was read as NSD2 inh -4, Fh CTSL1 inh 20*, TDP2 absorb -5 and UBC9 SUMO inh -6.
For CCCCN(CCCC)CCNC(=O)c1cn(CC)c2ccc(S(=O)(=O)N3CCc4ccccc4C3)cc2c1=O the results were NSD2 inh 0, Fh CTSL1 inh -2, TDP2 absorb 0 and UBC9 SUMO inh -1.
For COc1ccc(/C=C/S(=O)(=O)NCc2ccc(F)cc2)c(CNC(=O)OC(C)(C)C)c1 the results were TDP2 absorb -4.
Screening CCOC(=O)C1=C(Cc2ccc(F)cc2)C(=O)c2ccccc2C1=O returned Fh CTSL1 inh -1, TDP2 absorb 31* and UBC9 SUMO inh 8.
For COC(=O)c1sc(NC(=O)COc2ccc(OC)cc2)nc1C the results were NSD2 inh -2, Fh CTSL1 inh 1 and TDP2 absorb 4.
`S=C(Nc1ccc2nc(-c3ccccn3)c(-c3ccccn3)nc2c1)N1CCCCCC1` gave NSD2 inh -1, Fh CTSL1 inh -2, TDP2 absorb 7 and UBC9 SUMO inh 46.
For COc1ccc(C(=O)OCC(=O)Nc2c(C)n(C)n(-c3ccccc3)c2=O)cc1OC the results were NSD2 inh 2 and TDP2 absorb 2.
Screening CC1C(=O)NN=C1C(=O)N/N=C\c1ccc(O)cc1O (configuration not stated) returned NSD2 inh -8, Fh CTSL1 inh 1, TDP2 absorb -8 and UBC9 SUMO inh 89*.
For CCN(CC)c1ccc(/C=N/NC(=O)CNC(=O)C2COc3ccccc3O2)c(O)c1 (configuration not stated) the results were NSD2 inh 7, Fh CTSL1 inh 5, TDP2 absorb 2 and UBC9 SUMO inh 51*.
Screening COC(=O)CN(C#N)c1nc(N(C)C)nc(N(C)C)n1 returned NSD2 inh -1, Fh CTSL1 inh 21*, TDP2 absorb -2 and UBC9 SUMO inh -22.
`Cc1ccc(C(=O)O)cc1NC(=S)NCCc1ccccc1` gave NSD2 inh -3, Fh CTSL1 inh -2, TDP2 absorb 17 and UBC9 SUMO inh 4.
For Cc1oc(=O)c(NC(=O)c2cccc(Cl)c2)cc1C(=O)c1ccccc1 the results were NSD2 inh 3, Fh CTSL1 inh 55*, TDP2 absorb 7 and UBC9 SUMO inh -9.
Screening CC(C)(C)c1ccc(NC(=O)COC(=O)c2ccc([N+](=O)[O-])s2)cc1 returned NSD2 inh 17, Fh CTSL1 inh 13, TDP2 absorb 14 and UBC9 SUMO inh -36.
`COc1ccc(CN2C(C(=O)NCC(C)C)CSCCS2(=O)=O)cc1` (configuration not stated) gave TDP2 absorb -8.
Cc1ccc(C(C(=O)NCC2CCCO2)N(C(=O)c2snc(C(N)=O)c2N)c2ccccc2F)o1 (configuration not stated) was read as NSD2 inh 0, Fh CTSL1 inh 19*, TDP2 absorb 7 and UBC9 SUMO inh 12.
`O=C(CSc1ccc([N+](=O)[O-])cn1)Nc1cc(C(F)(F)F)ccc1N1CCOCC1` gave NSD2 inh 6, Fh CTSL1 inh -1, TDP2 absorb 10 and UBC9 SUMO inh -6.
Screening Cc1cc2c(cc1C)N1C(=N)/C(=C\c3coc4ccccc4c3=O)C(=O)N=C1S2 returned NSD2 inh -1.
`COc1cc(C2C(C#N)=C(N)OC3=C2C(=O)CCC3)c([N+](=O)[O-])cc1OC` (configuration not stated) gave NSD2 inh 75*, Fh CTSL1 inh -2, TDP2 absorb 6 and UBC9 SUMO inh 16.
For CN(C=[N+](C)C)c1cccc2c1C(=O)c1ccccc1C2=O the results were NSD2 inh 69*, Fh CTSL1 inh -1, TDP2 absorb 4 and UBC9 SUMO inh 15.
`CCOc1ccc2nc(N/C(N)=N/C(=S)Nc3cccc(OC)c3)nc(C)c2c1` gave NSD2 inh -2, Fh CTSL1 inh 23*, TDP2 absorb -8 and UBC9 SUMO inh -30.
Screening COc1ccc(S[C@]2(C(=O)N(C)C)CC(=O)N(S(=O)(=O)c3ccc(F)cc3)[C@@H]2c2ccc(OC)cc2)cc1 returned TDP2 absorb -2.

Bioassay records deposited in PubChem BioAssay by several laboratories.
